{"source": "ChEMBL document CHEMBL1124917", "about": "(1990)", "format_in_all_cases": "functional, Mus musculus", "key": {"P388 [1]": {"tested_on": "P388", "test": "Antitumor activity was determined after intraperitoneal injection on day 1 at a dose of 256 mg/kg following intraperitoneal implant of P388 leukemia cells in CDF1 mice", "in_short": "(§1)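 P388 leukemia carried as ascites in DBA/2 mice; 10⁶ cells implanted ip into female CDF₁ mice (16–20 g), six per dose, 10 as untreated leukemia controls. Single ip dose of freshly prepared aqueous solution 1 day after implant. Daily observation for 30 days; activity taken as median survival time, treated vs untreated groups (% T/C).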"}, "[2]": {"test": "Average weight change of mice was determined on day 6 after intraperitoneal injection on day 1 at a dose of 256 mg/kg following intraperitoneal implant of P388 leukemia cells in CDF1 mice", "in_short": "(§2)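 Female CDF₁ mice (16–20 g), six per dose, implanted ip with 10⁶ P388 cells kept as ascites in DBA/2 mice. Single ip dose of freshly prepared aqueous solution 1 day post-implant. Body weight change averaged per dose group, read on day 6, in grams.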"}, "P388 [3]": {"tested_on": "P388", "test": "Antitumor activity was determined after intraperitoneal injection on day 1 at a dose of 200 mg/kg following intraperitoneal implant of P388 leukemia cells in CDF1 mice", "in_short": "as §1"}, "P388 [4]": {"tested_on": "P388", "test": "Antitumor activity was determined after intraperitoneal injection on day 1 at a dose of 100 mg/kg following intraperitoneal implant of P388 leukemia cells in CDF1 mice", "in_short": "as §1"}, "P388 [5]": {"tested_on": "P388", "test": "Average weight change of mice was determined on day 6 after intraperitoneal injection on day 1 at a dose of 200 mg/kg following intraperitoneal implant of P388 leukemia cells in CDF1 mice", "in_short": "as §2"}, "P388 [6]": {"tested_on": "P388", "test": "Average weight change of mice was determined on day 6 after intraperitoneal injection on day 1 at a dose of 100 mg/kg following intraperitoneal implant of P388 leukemia cells in CDF1 mice", "in_short": "as §2"}, "P388 [7]": {"tested_on": "P388", "test": "Average weight change of mice was determined on day 6 after intraperitoneal injection on day 1 at a dose of 32 mg/kg following intraperitoneal implant of P388 leukemia cells in CDF1 mice", "in_short": "as §2"}, "P388 [8]": {"tested_on": "P388", "test": "Average weight change of mice was determined on day 6 after intraperitoneal injection on day 1 at a dose of 64 mg/kg following intraperitoneal implant of P388 leukemia cells in CDF1 mice", "in_short": "as §2"}, "P388 [9]": {"tested_on": "P388", "test": "Antitumor activity which was determined after intraperitoneal injection on day 1 at a dose of 32 mg/kg following intraperitoneal implant of P388 leukemia cells in CDF1 mice", "in_short": "as §1"}, "P388 [10]": {"tested_on": "P388", "test": "Average weight change of mice was determined on day 6 after intraperitoneal injection on day 1 at a dose of 128 mg/kg following intraperitoneal implant of P388 leukemia cells in CDF1 mice", "in_short": "as §2"}, "P388 [11]": {"tested_on": "P388", "test": "Antitumor activity was determined after intraperitoneal injection on day 1 at a dose of 64 mg/kg following intraperitoneal implant of P388 leukemia cells in CDF1 mice", "in_short": "as §1"}, "P388 [12]": {"tested_on": "P388", "test": "Antitumor activity was determined after intraperitoneal injection on day 1 at a dose of 128 mg/kg following intraperitoneal implant of P388 leukemia cells in CDF1 mice", "in_short": "as §1"}, "P388 [13]": {"tested_on": "P388", "test": "Antitumor activity was determined after intraperitoneal injection on day 1 at a dose of 50 mg/kg following intraperitoneal implant of P388 leukemia cells in CDF1 mice", "in_short": "as §1"}, "P388 [14]": {"tested_on": "P388", "test": "Average weight change of mice was determined on day 6 after intraperitoneal injection on day 1 at a dose of 400 mg/kg following intraperitoneal implant of P388 leukemia cells in CDF1 mice", "in_short": "as §2"}, "P388 [15]": {"tested_on": "P388", "test": "Antitumor activity was determined after intraperitoneal injection on day 1 at a dose of 400 mg/kg following intraperitoneal implant of P388 leukemia cells in CDF1 mice", "in_short": "as §1"}, "P388 [16]": {"tested_on": "P388", "test": "Average weight change of mice was determined on day 6 after intraperitoneal injection on day 1 at a dose of 50 mg/kg following intraperitoneal implant of P388 leukemia cells in CDF1 mice", "in_short": "as §2"}}, "data": [{"smiles": "CC(=O)O[C@H]1C[C@H](n2cc(C)c(=O)[nH]c2=O)O[C@@H]1COC(=O)NP(=O)(N1CC1(C)C)N1CC1(C)C", "note": "(stereo not given in full)", "values": [{"measurement": "T/C", "setting": "P388 [1]", "value": 113, "unit": "%"}, {"measurement": "AWC", "setting": "[2]", "value": -1.3, "unit": "g"}]}, {"smiles": "CC(=O)OC[C@H]1O[C@@H](n2cc(C)c(=O)[nH]c2=O)C[C@@H]1OC(=O)NP(=O)(N1CC1(C)C)N1CC1(C)C", "note": "(stereo not given in full)", "values": [{"measurement": "T/C", "setting": "P388 [1]", "value": 125, "unit": "%"}, {"measurement": "AWC", "setting": "[2]", "value": -0.5, "unit": "g"}]}, {"smiles": "CCOP(=O)(N1CC1(C)C)N1CC1(C)C", "note": "(stereo not given)", "values": [{"measurement": "T/C", "setting": "P388 [3]", "value": 433, "unit": "%"}, {"measurement": "T/C", "setting": "P388 [4]", "value": 289, "unit": "%"}, {"measurement": "AWC", "setting": "P388 [5]", "value": -5.2, "unit": "g"}, {"measurement": "AWC", "setting": "P388 [6]", "value": -2.6, "unit": "g"}]}, {"smiles": "Cc1cn(C2CC(O)C(CNP(=O)(N3CC3(C)C)N3CC3(C)C)O2)c(=O)[nH]c1=O", "note": "(stereo not given)", "values": [{"measurement": "AWC", "setting": "P388 [7]", "value": -0.7, "unit": "g"}, {"measurement": "AWC", "setting": "P388 [8]", "value": -0.4, "unit": "g"}, {"measurement": "T/C", "setting": "P388 [1]", "value": 156, "unit": "%"}, {"measurement": "T/C", "setting": "P388 [9]", "value": 131, "unit": "%"}, {"measurement": "AWC", "setting": "[2]", "value": -0.7, "unit": "g"}, {"measurement": "AWC", "setting": "P388 [10]", "value": -0.8, "unit": "g"}, {"measurement": "T/C", "setting": "P388 [11]", "value": 150, "unit": "%"}, {"measurement": "T/C", "setting": "P388 [12]", "value": 150, "unit": "%"}]}, {"smiles": "CCOC(=O)NP(=O)(N1CC1(C)C)N1CC1(C)C", "note": "(stereo not given) [METUREDEPA]", "values": [{"measurement": "T/C", "setting": "P388 [13]", "value": 163, "unit": "%"}, {"measurement": "T/C", "setting": "P388 [3]", "value": 231, "unit": "%"}, {"measurement": "AWC", "setting": "P388 [14]", "value": -1.3, "unit": "g"}, {"measurement": "T/C", "setting": "P388 [15]", "value": 244, "unit": "%"}, {"measurement": "T/C", "setting": "P388 [4]", "value": 181, "unit": "%"}, {"measurement": "AWC", "setting": "P388 [5]", "value": -0.2, "unit": "g"}, {"measurement": "AWC", "setting": "P388 [6]", "value": -0.4, "unit": "g"}, {"measurement": "AWC", "setting": "P388 [16]", "value": -0.7, "unit": "g"}]}, {"smiles": "CC1(C)CN1P(=O)(Nc1ccccc1)N1CC1(C)C", "note": "(stereo not given) [PHOSPHINIC ANILIDE DERIVATE]", "values": [{"measurement": "AWC", "setting": "P388 [8]", "value": -1.3, "unit": "g"}, {"measurement": "T/C", "setting": "P388 [1]", "value": 169, "unit": "%"}, {"measurement": "AWC", "setting": "[2]", "value": -0.8, "unit": "g"}, {"measurement": "AWC", "setting": "P388 [10]", "value": -0.7, "unit": "g"}, {"measurement": "T/C", "setting": "P388 [11]", "value": 144, "unit": "%"}, {"measurement": "T/C", "setting": "P388 [12]", "value": 138, "unit": "%"}]}]}
